Common to all, as to assay type: functional
The subject of test [1] is Pseudomonas aeruginosa. In words: Antibacterial activity against Pseudomonas aeruginosa PAO1. Summed up: (§1)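 Value is the minimal inhibitory concentration (MIC) against the test organism, read after 24 h of incubation.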
Test [2] relates to Staphylococcus aureus. In words: Antibacterial activity against methicillin-resistant Staphylococcus aureus 97-115 after 24 hrs. Summed up: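 Read-out is the minimal inhibitory concentration (MIC), taken after 24 h incubation with the test organism.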
Test [3] has as its system Escherichia coli. In words: Antibacterial activity against Escherichia coli NIHJ JC-2 after 24 hrs. Summed up:
as §1

Test [4] deals with Staphylococcus aureus. In words: Antibacterial activity against Staphylococcus aureus 209PJC after 24 hrs. Summed up:
as §1

The test system of test [5] is Staphylococcus aureus. In words: Bactericidal activity against methicillin-resistant Staphylococcus aureus 97-115 preincubated for 5 mins before addition of growth medium measured after 40 to 48 hrs. The essentials:
(§2)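 Read-out is the minimal bactericidal concentration (MBC), taken after 1, 3 and 5 min contact of compound with the test organism.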

The subject of test [6] is Pseudomonas aeruginosa. In words: Bactericidal activity against Pseudomonas aeruginosa PAO1 preincubated for 5 mins before addition of growth medium measured after 40 to 48 hrs.
Test [7] concerns Escherichia coli. In words: Bactericidal activity against Escherichia coli NIHJ JC-2 preincubated for 1 min before addition of growth medium measured after 40 to 48 hrs.
Test [8] concerns Staphylococcus aureus. In words: Bactericidal activity against Staphylococcus aureus 209PJC preincubated for 1 min before addition of growth medium measured after 40 to 48 hrs.
The test system of test [9] is Pseudomonas aeruginosa. In words: Bactericidal activity against Pseudomonas aeruginosa PAO1 preincubated for 3 mins before addition of growth medium measured after 40 to 48 hrs.
The test system of test [10] is Staphylococcus aureus. In words: Bactericidal activity against methicillin-resistant Staphylococcus aureus 97-115 preincubated for 1 min before addition of growth medium measured after 40 to 48 hrs. Summed up:
as §2

The subject of test [11] is Pseudomonas aeruginosa. In words: Bactericidal activity against Pseudomonas aeruginosa PAO1 preincubated for 1 min before addition of growth medium measured after 40 to 48 hrs.
The subject of test [12] is Staphylococcus aureus. In words: Bactericidal activity against Staphylococcus aureus 209PJC preincubated for 3 mins before addition of growth medium measured after 40 to 48 hrs.
Test [13] relates to Staphylococcus aureus. In words: Bactericidal activity against methicillin-resistant Staphylococcus aureus 97-115 preincubated for 3 mins before addition of growth medium measured after 40 to 48 hrs. Summed up:
as §2

The test system of test [14] is Staphylococcus aureus. In words: Bactericidal activity against Staphylococcus aureus 209PJC preincubated for 5 mins before addition of growth medium measured after 40 to 48 hrs.
Test [15] relates to Escherichia coli. In words: Bactericidal activity against Escherichia coli NIHJ JC-2 preincubated for 5 mins before addition of growth medium measured after 40 to 48 hrs.
Test [16] concerns Escherichia coli. In words: Bactericidal activity against Escherichia coli NIHJ JC-2 preincubated for 3 mins before addition of growth medium measured after 40 to 48 hrs.

Some results are limits rather than exact numbers.

The term MIC denotes the lowest concentration that inhibits growth of the organism. A higher MIC goes with a less susceptible organism. By MBC is commonly meant the smallest concentration meeting the test's criterion for killing.

For `CC(=O)O.CCCCCCCCCCNC1=NC(C)(C)NC(Nc2ccccc2)=N1`, the MIC was 100 µg/mL in [1], 0.4 µg/mL in test [2], 12.5 µg/mL in [3] and 0.4 µg/mL in test [4].

Take `CC(=O)O.CCCCCCCCNC1=NC(C)(C)NC(NCc2ccccc2)=N1`: the MIC in test [1] turned out to be 25 µg/mL; in test [2], 1.6 µg/mL; in [3] it was 12.5 µg/mL; in test [4], 0.8 µg/mL. Besides, the MBC is 50 µg/mL in [5]; 12.5 µg/mL in [6]; 12.5 µg/mL in [7]; 25 µg/mL in test [8]; 12.5 µg/mL in [9]; more than 50 µg/mL in test [10]. The MBC in test [11] was 25 µg/mL; in [12], 12.5 µg/mL; in [13], 50 µg/mL; in test [14], 6.3 µg/mL; in test [15] it was 6.3 µg/mL; in test [16], 6.3 µg/mL.

With `CC(=O)O.CCCCCCCCCCNC1=NC(C)(C)NC(NCc2ccc(C)cc2)=N1`, the MIC was 100 µg/mL in [1], 0.8 µg/mL in test [2], 100 µg/mL in [3] and 0.8 µg/mL in [4].

Consider `CCCCCCCCCNC1=NC(C)(C)NC(NCc2ccc(OC)cc2)=N1.CS(=O)(=O)O`, for which the MIC stood at 50 µg/mL in [1], 1.6 µg/mL in [2], 25 µg/mL in test [3] and 0.8 µg/mL in test [4]. Further, the MBC in test [5] is more than 100 µg/mL; in test [6], 12.5 µg/mL; in test [7] it was 12.5 µg/mL; in [8], 6.3 µg/mL; in test [9] it was 12.5 µg/mL; in test [10], more than 100 µg/mL. For the same molecule, the MBC was 25 µg/mL in test [11]; 6.3 µg/mL in test [12]; more than 100 µg/mL in test [13]; 3.1 µg/mL in test [14]; 3.1 µg/mL in [15]; 6.3 µg/mL in test [16].

Turning to `CC(=O)O.CCCCCCCCCNC1=NC(C)(C)NC(NCc2ccccc2)=N1`, the MIC in [1] was determined as 12.5 µg/mL; in test [2], 1.6 µg/mL; in [3] it was 12.5 µg/mL; in test [4], 0.8 µg/mL. Besides, the MBC in [5] was determined as 6.3 µg/mL; in [6], 3.1 µg/mL; in [7] it was 6.3 µg/mL; in test [8], 12.5 µg/mL; in [9], 3.1 µg/mL; in test [10], 12.5 µg/mL. In addition, the MBC in test [11] came to 6.3 µg/mL; in test [12] it was 6.3 µg/mL; in test [13] it was 6.3 µg/mL; in test [14] it was 6.3 µg/mL; in test [15], 3.1 µg/mL; in test [16], 6.3 µg/mL.

`CC(=O)O.CCCCCCCCCCNC1=NC(C)(C)NC(NCCc2ccccc2)=N1`: the MIC in test [1] came out at 25 µg/mL; in [2] it was 0.8 µg/mL; in test [3] it was 25 µg/mL; in test [4], 0.8 µg/mL. Moreover, the MBC in test [5] is more than 50 µg/mL; in test [6] it was 12.5 µg/mL; in test [7], 12.5 µg/mL; in test [8], 50 µg/mL; in test [9] it was 12.5 µg/mL; in test [10], more than 50 µg/mL. The MBC in [11] was 25 µg/mL; in [12], 12.5 µg/mL; in test [13], more than 50 µg/mL; in test [14], 12.5 µg/mL; in test [15] it was 12.5 µg/mL; in test [16], 12.5 µg/mL.

With `CC(=O)O.CCCCCCCNC1=NC(C)(C)NC(NCc2ccc(C)cc2)=N1`, the MIC in test [1] came to 50 µg/mL; in test [2], 1.6 µg/mL; in test [3], 25 µg/mL; in test [4] it was 0.8 µg/mL. In addition, the MBC in [5] is 50 µg/mL; in test [6] it was 12.5 µg/mL; in [7], 25 µg/mL; in [8], 25 µg/mL; in test [9] it was 12.5 µg/mL; in [10] it was 50 µg/mL. Moreover, the MBC came out at 25 µg/mL in [11]; 12.5 µg/mL in [12]; 50 µg/mL in test [13]; 12.5 µg/mL in [14]; 12.5 µg/mL in test [15]; 12.5 µg/mL in [16].

For the molecule `CC(=O)O.CCCCCCCCCCCNC1=NC(C)(C)NC(NCc2ccc(OC)cc2)=N1`, the MIC amounted to 100 µg/mL in test [1], 0.8 µg/mL in [2], 100 µg/mL in test [3] and 0.4 µg/mL in test [4].

On to `CC(=O)O.CCCCCCCCCCNC1=NC(C)(C)NC(NCc2ccc(OC)cc2)=N1`, for which the MIC in [1] is 50 µg/mL; in test [2], 0.8 µg/mL; in [3], 25 µg/mL; in [4], 0.4 µg/mL. Also, the MBC in test [5] worked out at 6.3 µg/mL; in test [6], 3.1 µg/mL; in test [7], 12.5 µg/mL; in test [8] it was 12.5 µg/mL; in test [9] it was 3.1 µg/mL; in test [10], 25 µg/mL. For the same molecule, the MBC in test [11] was found to be 12.5 µg/mL; in test [12], 6.3 µg/mL; in test [13], 6.3 µg/mL; in test [14], 3.1 µg/mL; in [15], 6.3 µg/mL; in [16], 6.3 µg/mL.

Regarding `CC(=O)O.CCCCCCCCNC1=NC(NCCC)=NC(C)(C)N1`, the MIC in test [1] was 100 µg/mL; in test [2], 6.3 µg/mL; in test [3], 100 µg/mL; in test [4], 1.6 µg/mL.

On to `CC(=O)O.CCCCCCCCNC1=NC(C)(C)NC(NCc2ccc(C(F)(F)F)cc2)=N1`, for which the MIC worked out at 25 µg/mL in [1], 0.8 µg/mL in test [2], 50 µg/mL in [3] and 0.4 µg/mL in [4]. Besides, the MBC was determined as 6.3 µg/mL in test [5]; 6.3 µg/mL in test [6]; 3.1 µg/mL in test [7]; 12.5 µg/mL in test [8]; 6.3 µg/mL in test [9]; 6.3 µg/mL in test [10]. Also, the MBC in test [11] was determined as 12.5 µg/mL; in test [12], 6.3 µg/mL; in test [13], 6.3 µg/mL; in test [14] it was 6.3 µg/mL; in test [15], 3.1 µg/mL; in test [16] it was 3.1 µg/mL.

On to `CC(=O)O.CCCCCCCCCCCNC1=NC(C)(C)NC(NCc2ccccc2)=N1`, for which the MIC turned out to be 100 µg/mL in test [1], 0.8 µg/mL in test [2], 100 µg/mL in test [3] and 0.4 µg/mL in [4].

Turning to `CC(=O)O.CCCCCCCCNC1=NC(C)(C)NC(NCc2ccc(Cl)cc2)=N1`, the MIC stood at 25 µg/mL in test [1], 0.8 µg/mL in test [2], 25 µg/mL in test [3] and 0.8 µg/mL in test [4]. The MBC in test [5] came out at 6.3 µg/mL; in test [6] it was 1.6 µg/mL; in test [7], 3.1 µg/mL; in test [8] it was 3.1 µg/mL; in [9], 1.6 µg/mL; in [10], 6.3 µg/mL. Also, the MBC in test [11] came out at 6.3 µg/mL; in test [12] it was 3.1 µg/mL; in [13], 6.3 µg/mL; in [14] it was 3.1 µg/mL; in test [15] it was 1.6 µg/mL; in test [16] it was 1.6 µg/mL.

With `CC(=O)O.CCCCCCCCNC1=NC(C)(C)NC(NCc2ccccc2Cl)=N1`, the MIC worked out at 25 µg/mL in [1], 0.8 µg/mL in test [2], 25 µg/mL in test [3] and 0.8 µg/mL in test [4]. In addition, the MBC is 6.3 µg/mL in test [5]; 1.6 µg/mL in test [6]; 3.1 µg/mL in test [7]; 12.5 µg/mL in test [8]; 3.1 µg/mL in test [9]; 12.5 µg/mL in [10]. Further, the MBC is 6.3 µg/mL in test [11]; 6.3 µg/mL in [12]; 6.3 µg/mL in test [13]; 6.3 µg/mL in test [14]; 1.6 µg/mL in test [15]; 3.1 µg/mL in test [16].

Turning to `CC(=O)O.CCCCCCCCCNC1=NC(C)(C)NC(NCc2ccc(C)cc2)=N1`, the MIC turned out to be 50 µg/mL in test [1], 0.8 µg/mL in test [2], 25 µg/mL in [3] and 0.8 µg/mL in [4]. The MBC in test [5] amounted to 12.5 µg/mL; in test [6], 3.1 µg/mL; in test [7], 6.3 µg/mL; in [8], 6.3 µg/mL; in test [9] it was 3.1 µg/mL; in test [10], 25 µg/mL. Further, the MBC in test [11] worked out at 12.5 µg/mL; in [12], 3.1 µg/mL; in test [13] it was 12.5 µg/mL; in test [14], 3.1 µg/mL; in test [15], 1.6 µg/mL; in [16], 1.6 µg/mL.

Take `CC(=O)O.CCCCCCCNC1=NC(C)(C)NC(Nc2ccccc2)=N1`: the MIC in [1] was 100 µg/mL; in test [2], 6.3 µg/mL; in test [3], 50 µg/mL; in test [4], 6.3 µg/mL.

`CC(=O)O.CCCCCCCCNC1=NC(C)(C)NC(NCCCCCCCC)=N1`: the MIC was more than 100 µg/mL in test [1], 1.6 µg/mL in [2], 100 µg/mL in [3] and 0.8 µg/mL in [4].

`CC(=O)O.CCCCCCCCCCNC1=NC(C)(C)NC(NCc2ccccc2)=N1`: the MIC was determined as 25 µg/mL in test [1], 0.4 µg/mL in test [2], 12.5 µg/mL in [3] and 0.4 µg/mL in test [4]. Also, the MBC worked out at 6.3 µg/mL in test [5]; 1.6 µg/mL in test [6]; 25 µg/mL in [7]; 6.3 µg/mL in test [8]; 3.1 µg/mL in test [9]; 12.5 µg/mL in [10]. Besides, the MBC in [11] was determined as 3.1 µg/mL; in [12], 6.3 µg/mL; in [13], 6.3 µg/mL; in [14], 6.3 µg/mL; in test [15], 6.3 µg/mL; in test [16], 12.5 µg/mL.
